The target of assay [1] is T1, endometase (matrilysin 2, MMP-26) (Homo sapiens, UniProt Q9NRE1).
T1 sequence (Q9NRE1 90-261): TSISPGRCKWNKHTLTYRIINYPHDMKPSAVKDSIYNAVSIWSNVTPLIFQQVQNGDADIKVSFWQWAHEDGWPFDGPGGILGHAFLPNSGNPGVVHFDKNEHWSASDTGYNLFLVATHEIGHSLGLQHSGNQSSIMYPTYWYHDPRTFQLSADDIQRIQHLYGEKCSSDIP
Description: active-site titration, fluorogenic peptide hydrolysis, Morrison fit. In kind it is biochemical. The conditions noted are these: 50 mM HEPES pH 7.5, 0.2 M NaCl, 10 mM CaCl2, 0.01 % Brij-35, 25 °C, 20 min preincubation.

Assay [2] addresses T1, endometase (matrilysin 2, MMP-26). Description: fluorogenic peptide hydrolysis. In kind it is biochemical. The procedure, abridged: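 MMP-26 was refolded from urea-solubilized insoluble protein by dialysis and was partially auto-activated. Active enzyme concentration was set by GM6001 titration. Final conditions were 1 nM active enzyme, 1 μM Mca-PLGLDpa-AR-NH₂, and test compound at 0.001–9 mM in 50 mM HEPES pH 7.5, 0.2 M NaCl, 10 mM CaCl₂ at 25 °C. Fluorescence was read at ex 328/em 393 nm, with maximum signal set as 100% activity.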

In the case of `CNC(=O)[C@H](Cc1c[nH]c2ccccc12)NC(=O)[C@@H](CC(=O)NO)CC(C)C` [GM6001], in assay [1], the “active-site titration, fluorogenic peptide hydrolysis, Morrison fit” value was “Titration of active MMP-26 with GM6001, a potent and broad-spectrum MMP inhibitor”.
On to `CCCCCCCCCCCCOS(=O)(=O)O` [SDS], for which it took 110 µM to reach half-maximal inhibition in assay [2] (IC50).
For `CCCCCCCCCCCCCC[N+](C)(C)C` [TTAB], in assay [2], the IC50 (as a rule, the concentration at which inhibition is half-maximal) was determined as 79 µM. The IC50 values of the last two compounds are within 1.5-fold of each other.

For the origin of these results see publication PMC2801054 (Analytical biochemistry, 2009).
